Measured values: PMC11293336 (Cell Reports Medicine, 2024)

Columns and labels:
[1] = Plasma pharmacokinetics of oral terameprocol, GATOR trial; format: in vivo, human; conditions: for AUC(0-inf): AUCINF
[2] = tested on: recurrent high-grade glioma; test: Tumor response and survival, GATOR trial; format: in vivo, human; conditions: oral, 19 participants
How it was run: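 Oral dosing 1,200–6,000 mg/day, days 1–5 every 28 days, in recurrent grade III–IV glioma. OS ran from registration to death from any cause, censored at last known alive. PFS ran from registration to progression, censored if still on treatment or at last progression-free date. Medians by Kaplan–Meier; confidence intervals by Brookmeyer-Crowley method.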

[3] = IV 1,700 mg/day (MTD), 5 days/month; cited from earlier work
[4] = tested on: patients with recurrent high-grade gliomas; conditions: IV; cited from earlier work
[5] = tested on: recurrent high-grade gliomas; conditions: IV; cited from earlier work
[6] = tested on: refractory head and neck cancer; conditions: intratumoral, three weekly doses at 10–15 mg/cm; cited from earlier work
[7] = tested on: advanced refractory solid tumors; conditions: intravenous; cited from earlier work
[8] = tested on: advanced acute myeloid leukemia or myelodysplastic syndrome; conditions: intravenous; cited from earlier work
[9] = oral 6,000 mg fed, cycle 1 day 4, actual values of 2 patients

Question: Which results are given for `COc1ccc(C[C@@H](C)[C@@H](C)Cc2ccc(OC)c(OC)c2)cc1OC` [terameprocol, meso-tetra-O-methyl nordihydroguaiaretic acid]?
Answer: Cmax ([1]; human, plasma, po, 1200 mg, Cmax, oral 1,200 mg fasted, cycle 1 day 1, mean ± SD): 30 ± 10 ng/mL; Cmax ([1]; human, plasma, po, 1200 mg, Cmax, oral 1,200 mg fasted, cycle 1 day 4, mean ± SD): 30 ± 30 ng/mL; half-life ([1]; human, plasma, po, 1200 mg, T1/2, oral 1,200 mg fasted, cycle 1 day 1, 1 patient): 1.9 h; Cmax ([1]; human, plasma, po, 2400 mg, Cmax, oral 2,400 mg fasted, cycle 1 day 1, mean ± SD): 100 ± 50 ng/mL; Cmax ([1]; human, plasma, po, 2400 mg, Cmax, oral 2,400 mg fasted, cycle 1 day 4, mean ± SD): 100 ± 60 ng/mL; half-life ([1]; human, plasma, po, 2400 mg, T1/2, oral 2,400 mg fasted, cycle 1 day 4, mean ± SD): 24.8 ± 6.2 h; Cmax ([1]; human, plasma, po, 3600 mg, Cmax, oral 3,600 mg fasted, cycle 1 day 1, mean ± SD): 280 ± 190 ng/mL; Cmax ([1]; human, plasma, po, 3600 mg, Cmax, oral 3,600 mg fasted, cycle 1 day 4, mean ± SD): 250 ± 140 ng/mL; half-life ([1]; human, plasma, po, 3600 mg, T1/2, oral 3,600 mg fasted, cycle 1 day 1, mean ± SD): 6 ± 0.6 h; half-life ([1]; human, plasma, po, 3600 mg, T1/2, oral 3,600 mg fasted, cycle 1 day 4, mean ± SD): 6.5 ± 0.8 h; Cmax ([1]; human, plasma, po, 4800 mg, Cmax, oral 4,800 mg fed, cycle 1 day 4, 1 patient): 230 ng/mL; half-life ([1]; human, plasma, po, 4800 mg, T1/2, oral 4,800 mg fed, cycle 1 day 4, 1 patient): 10.7 h; Tmax ([1]; human, plasma, po, 4800 mg, oral 4,800 mg fed, cycle 1 day 4, 1 patient): 5.9 h; AUC(0-inf) ([1]; human, plasma, po, 6000 mg, oral 6,000 mg fasted, cycle 1 day 1, 1 patient): 1900 ng·h/mL; AUC(0-inf) ([1]; human, plasma, po, 6000 mg, oral 6,000 mg fed, cycle 1 day 1, mean ± SD): 2400 ± 1800 ng·h/mL; Cmax ([1]; human, plasma, po, 6000 mg, Cmax, oral 6,000 mg fasted, cycle 1 day 1, mean ± SD): 200 ± 120 ng/mL; Cmax ([1]; human, plasma, po, 6000 mg, Cmax, oral 6,000 mg fed, cycle 1 day 1, mean ± SD): 330 ± 310 ng/mL; Cmax ([1]; human, plasma, po, 6000 mg, Cmax, oral 6,000 mg fed, cycle 1 day 4, mean ± SD): 600 ± 570 ng/mL; half-life ([1]; human, plasma, po, 6000 mg, T1/2, oral 6,000 mg fasted, cycle 1 day 4, 1 patient): 14.9 h; half-life ([1]; human, plasma, po, 6000 mg, T1/2, oral 6,000 mg fed, cycle 1 day 1, mean ± SD): 6.6 ± 2.2 h; Tmax ([1]; human, plasma, po, 6000 mg, oral 6,000 mg fasted, cycle 1 day 1, median (range; n)): 4 h; Tmax ([1]; human, plasma, po, 6000 mg, oral 6,000 mg fed, cycle 1 day 1, median (range; n)): 4.1 h; Tmax ([1]; human, plasma, po, 6000 mg, oral 6,000 mg fed, cycle 1 day 4, median (range; n)): 8 h; T1/2 ([1]; oral 1,200 mg fasted, cycle 1 day 4, actual values of 2 patients): 3.1 h; AUCINF ([1]; oral 2,400 mg fasted, cycle 1 day 1, actual values of 2 patients): 0.7 μg∗h/mL; T1/2 ([1]; oral 6,000 mg fasted, cycle 1 day 1, actual values of 2 patients): 14.9 h; Cmax ([1]; oral 6,000 mg fasted, cycle 1 day 4, actual values of 2 patients): 150 ng/mL; AUCINF [1, 9]: 4.4 μg∗h/mL; T1/2 [1, 9]: 6.5 h; partial or complete responses [2]: no partial or complete responses; median AUC [3]: 31.3 μg∗h/mL; myelosuppression [4]: nor did terameprocol cause significant myelosuppression; objective responses [5]: no objective responses; total necrosis of the injection site, patients [6]: 2/3; dose at which DLT was demonstrated [7]: 3,300 mg/day; partial response [7]: 1/29; stable disease [7]: 6/29; stable disease [8]: five
